{"data": "Measured values gathered from unrelated publications", "target": "Tyrosine-protein kinase ABL2 (ABL2, Homo sapiens, UniProt P42684)", "note": "Each line is one published result; the experiments were not run side by side."}
{"Structure (SMILES)": "C[C@H]1CCN(c2nccc(-c3cnn4ncccc34)n2)C1", "assay": "binding", "setting": "1 µM", "remaining binding": "78%"}
{"Structure (SMILES)": "O=C(NCC1CCOCC1)c1n[nH]cc1NC(=O)c1c(F)cccc1F", "assay": "binding, competition with immobilised ligand", "setting": "1 µM", "remaining binding": "100%"}
{"Structure (SMILES)": "O=C(NCCCN1CCOCC1)c1ccc(Nc2ncc(Cl)c(-c3ccc(Cl)s3)n2)cc1", "assay": "binding, competition with immobilised ligand", "setting": "1 µM", "remaining binding": "67%"}
{"Structure (SMILES)": "O=C(Nc1ccc(Oc2ccc(F)cc2)cc1)N1CCc2ncccc2[C@H]1c1ccc(F)cc1", "assay": "cell-free assay, competition with immobilised ligand", "setting": "1 µM", "remaining binding": "88%"}
{"Structure (SMILES)": "CN(C)c1nccc(-c2cnc3ncccn23)n1", "assay": "binding", "setting": "1 µM", "remaining binding": "99%"}
{"Structure (SMILES)": "CNCc1ccccc1-c1csc([C@@H](C)Nc2nc(C)nc3cc(OC)c(OC)cc23)c1", "assay": "cell-free assay, competition with immobilised ligand", "setting": "1 µM", "remaining binding": "100%"}
{"Structure (SMILES)": "Cc1c(-c2ccccc2)oc2c(C(=O)OCCN3CCCCC3)cccc2c1=O", "assay": "cell-free assay, competition with immobilised ligand", "setting": "10 µM", "remaining binding": "94%"}
{"Structure (SMILES)": "CN(C)c1nccc(-c2cnn3ncccc23)n1", "assay": "binding", "setting": "1 µM", "remaining binding": "99%"}
{"Structure (SMILES)": "O=C(c1ccc(Nc2nccc(-c3cc4ccccc4s3)n2)cc1)N1CCC(N2CCCC2)CC1", "assay": "binding, competition with immobilised ligand", "setting": "1 µM", "remaining binding": "77%"}
{"Structure (SMILES)": "CCN(CC)Cc1cc(Nc2ccnc3cc(Cl)ccc23)ccc1O", "assay": "cell-free assay, competition with immobilised ligand", "setting": "0.1 µM", "remaining binding": "97%"}
{"Structure (SMILES)": "N[C@@H]1CCN(c2nccc(-c3cnn4ncccc34)n2)C1", "assay": "binding", "setting": "1 µM", "remaining binding": "96%"}
{"Structure (SMILES)": "CS(=O)(=O)N1CCCC(NC(=O)[C@H](CCC2CCCCC2)NC(=O)c2ccc(CNC(=O)c3cnc4ccccn34)cc2)C1 (stereo partly drawn)", "assay": "cell-free assay, competition with immobilised ligand", "setting": "0.1 µM", "remaining binding": "56%"}
{"Structure (SMILES)": "Nc1ncc2c(n1)-c1c([nH]c3ccc(C#CC4CC4)cc13)CCCC2", "assay": "binding, competition with immobilised ligand", "setting": "1 µM", "remaining binding": "86%"}
{"Structure (SMILES)": "CSc1cccnc1N1CCN(Cc2nc3ccccc3[nH]2)CC1", "assay": "cell-free assay, competition with immobilised ligand", "setting": "1 µM", "remaining binding": "98%"}
{"Structure (SMILES)": "CNC(=O)c1cc(Oc2ccc(NC(=O)Nc3ccc(Cl)c(C(F)(F)F)c3)cc2)ccn1", "assay": "cell-free assay, competition with immobilised ligand", "setting": "10 µM", "remaining binding": "33%"}
{"Structure (SMILES)": "COc1cnc(Nc2cccc(S(N)(=O)=O)c2)nc1N1CCN(c2ccccc2)C(=O)C1", "assay": "binding, competition with immobilised ligand", "setting": "1 µM", "remaining binding": "100%"}
{"Structure (SMILES)": "Cc1nc(Cc2cccc(C(F)(F)F)c2)sc1-c1ccc(C(N)=O)nc1", "assay": "cell-free assay, competition with immobilised ligand", "setting": "1 µM", "remaining binding": "100%"}
{"Structure (SMILES)": "COC(=O)Nc1nc2cc(C(=O)c3ccccc3)ccc2[nH]1", "assay": "cell-free assay, competition with immobilised ligand", "setting": "0.1 µM", "remaining binding": "100%"}
{"Structure (SMILES)": "c1cncc(-c2cccc(Nc3nccc(NC4CCCCC4)n3)c2)c1", "assay": "binding, competition with immobilised ligand", "setting": "10 µM", "remaining binding": "56%"}
{"Structure (SMILES)": "CN1CC[C@H](c2c(O)cc(O)c3c(=O)cc(-c4ccccc4Cl)oc23)[C@H](O)C1", "assay": "cell-free assay, competition with immobilised ligand", "setting": "0.1 µM", "remaining binding": "100%"}
{"Structure (SMILES)": "O=C(NCc1ncc(C(F)(F)F)cc1Cl)c1ccc2c(c1)C1(CCS(=O)(=O)CC1)[C@@H](C1CC1)N2S(=O)(=O)c1ccc(F)cc1", "assay": "cell-free assay, competition with immobilised ligand", "setting": "1 µM", "remaining binding": "100%"}
